High-throughput results deposited in PubChem BioAssay by several laboratories.
bCat KO growth: beta-catenin-lacking colon tumor cell growth suppression; HCT116 beta-catenin knockout viability, CellTiter-Glo, 60 h; hits give low values; viability, % at 10 µM; 140,000 tested, 1.5% active;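 active = viability at or under a set limit, the compound median less 4 SD, cut at about 6% in these data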;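 also: 0% = Hyamine 1622 control at 20 µM and 100% = untreated cell control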
H69AR inhibit: blocks growth of human H69AR lung tumor cells; viability, % at 10 µM; H69AR lung tumor viability, ATP luminescence, 72 h; hits give low values; 85,000 tested, 6% active;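 active = viability at or below 40%; inactive = viability above 40%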;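 also: multidrug resistant small cell line overexpressing MRP-1 efflux transporter; 100% = mean luminescence of untreated control wells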
HUVEC inhibit: human endothelial cell proliferation inhibition. viability, % at 10 µM (by protocol). AID 648. HUVEC proliferation, CellTiter-Glo luminescence, 72 h; hits give low values. 86,000 tested, 1.1% active;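 active = viability at or below 30%; inactive = viability above 30%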;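 also: 100% = median luminescence of DMSO-only cell control wells on each plate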
Lung fibro prol: blocks proliferation of human lung fibroblasts | LL 47 human lung fibroblast viability, ATP luminescence; hits give low values | viability, % at 10 µM | 85,000 tested, 1.1% active;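 active = viability at or below 50% in the single dose screen; inactive = viability above 50%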;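 also: compound exposure lasted 72 h before the ATP readout; 100% = median luminescence of untreated cell-only wells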
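Test system: LL 47 human lung fibroblasts; Quantity: 1,150 cells/well; Buffer or medium: IMEM plus 15% FBS; Dosing: tenfold compound dosing solution, DMSO at 0.1%; Timing: overnight cell rest, 72 h compound treatment at 37 °C; Detection: ATP-based CellTiter-Glo luminescent readout; Read-out basis: viability percentage against median untreated-cell control; Controls: cell-only wells, no compound.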
HCT116 PTEN-null: PTEN-deleted cell growth suppression; HCT116 PTEN-null viability, CellTiter-Glo, 60 h; hits give low values; 140,000 tested, 1.2% active; viability, % at 10 µM;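 active = viability at or below a set limit, 4 SD under the median of all tested compounds, cut at about 3.7% in these data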;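 also: PTEN knockout HCT116 line with beta catenin targeted HCT116 as companion control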
Pyk2 oligo antag: blocks oligomerization of human Pyk2 in cells. Q14289. Q293 cells, Pyk2 FERM NanoBiT luminescence; hits give low values. 99,000 tested, 0.83% active. z-score (the deposit names both 25 µM and 10 µM);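 active = Z-score of -3 or lower, scaled per plate to the spread of control and sample wells; inactive = z-score above -3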;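 also: negative z-score means lost luminescence so less FERM oligomerization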
* = called active by the depositor. This excerpt belongs to a sample that is enriched for hits.

`CCN1/C(=C(\O)c2ccccc2)C(=O)c2ccccc2S1(=O)=O` gave bCat KO growth 52.1, H69AR inhibit 32.6*, HUVEC inhibit 62.0, Lung fibro prol 89.0, HCT116 PTEN-null 62.2 and Pyk2 oligo antag -0.35.
COc1ccc(-n2ncc(S(=O)(=O)c3ccccc3)c2-c2ccc(Cl)cc2)cc1 was read as bCat KO growth 66.7, HCT116 PTEN-null 40.2 and Pyk2 oligo antag -3.27*.
Screening CC(C)Cn1c(C(C)C)nc([N+](=O)[O-])c1S(=O)(=O)c1ccc(F)cc1 returned bCat KO growth 2.1*, HCT116 PTEN-null 2.4* and Pyk2 oligo antag -0.66.
`O=C(NCCc1ccncc1)Nc1cccc(Cl)c1` gave bCat KO growth 101.0, H69AR inhibit 106.3, HUVEC inhibit 80.6, Lung fibro prol 101.1, HCT116 PTEN-null 104.4 and Pyk2 oligo antag 0.19.
CCc1nc(N2CCN(S(=O)(=O)c3ccc(Br)cc3)CC2)c2c(C)c(C)sc2n1 was read as H69AR inhibit 92.2, HUVEC inhibit 91.8, Lung fibro prol 92.2 and Pyk2 oligo antag 1.49.
`Cc1cc(O)c(-c2cc(C(=O)Nc3ccc(S(=O)(=O)N4CCOCC4)cc3)[nH]n2)cc1C` gave bCat KO growth 15.2, H69AR inhibit 33.0*, HUVEC inhibit 45.4, Lung fibro prol 48.6*, HCT116 PTEN-null 8.6 and Pyk2 oligo antag -1.71.
Screening CC(C)C[C@@H]1NC(=O)[C@H](CO)NC(=O)c2cc([N+](=O)[O-])cc(I)c2OCC[C@@H](C(N)=O)NC1=O returned bCat KO growth 97.0 and HCT116 PTEN-null 100.1.
Screening CCn1c(C)nc([N+](=O)[O-])c1Sc1ccc(F)cc1 returned bCat KO growth 76.2 and HCT116 PTEN-null 71.0.
For O=C(NCc1ccccc1Cl)c1cccc(C(F)(F)F)c1 the results were bCat KO growth 91.1 and HCT116 PTEN-null 89.1.
Screening CCCCSc1ccc(NC(=O)c2cccnc2)cc1 returned bCat KO growth 82.9, H69AR inhibit 95.6, HUVEC inhibit 111.8, Lung fibro prol 92.5, HCT116 PTEN-null 85.7 and Pyk2 oligo antag 0.16.
Screening Cc1nn(-c2ccccn2)c2nc(-c3cccs3)cc(C(=O)NCc3ccco3)c12 returned bCat KO growth 63.5, H69AR inhibit 15.8*, HUVEC inhibit 71.0, Lung fibro prol 101.0, HCT116 PTEN-null 66.0 and Pyk2 oligo antag -0.17.
`CC1CC(C)CN(Cc2nc(N)nc(Nc3ccc4ccccc4c3)n2)C1` (stereo not given) gave bCat KO growth 20.7, H69AR inhibit 11.6*, HUVEC inhibit 50.4, Lung fibro prol 64.0, HCT116 PTEN-null 23.1 and Pyk2 oligo antag 2.54.
`CCOC(=O)c1c(NC(=O)CN2CCCCC2)sc2c1CCC(C=O)=C2Cl` gave bCat KO growth 62.3, HCT116 PTEN-null 32.8 and Pyk2 oligo antag -3.11*.
For N#C/C(=C(/O)COC(=O)CCC1CCCCC1)c1nc2ccccc2[nH]1 the results were bCat KO growth 17.3, H69AR inhibit 24.6*, HUVEC inhibit 73.8, Lung fibro prol 59.5, HCT116 PTEN-null 16.2 and Pyk2 oligo antag -0.03.
Screening COc1ccc(-c2nnc(NC(=O)c3ccc(F)cc3)o2)cc1 returned bCat KO growth 20.6, H69AR inhibit 75.5, HUVEC inhibit 55.2, Lung fibro prol 57.4 and HCT116 PTEN-null 15.1.
COc1cc(NS(=O)(=O)c2ccc3c(c2)oc(=O)n3C)cc(OC)c1OC was read as bCat KO growth 31.0, H69AR inhibit 26.9*, HUVEC inhibit 70.6, Lung fibro prol 92.3 and HCT116 PTEN-null 28.1.
Screening CCNc1nc(NCC)nc(N(C)N)n1 returned bCat KO growth 98.2, HCT116 PTEN-null 99.6 and Pyk2 oligo antag -0.92.
For Cn1nc(-c2ccc(Cl)cc2)nc2c(=O)n(C)c(=O)nc1-2 the results were bCat KO growth 79.5, H69AR inhibit 0.7*, HUVEC inhibit 3.6*, Lung fibro prol 31.9* and HCT116 PTEN-null 86.1.
Screening O=C(O)c1sc2cc(C(F)(F)F)cnc2c1-c1ccccc1 returned bCat KO growth 100.9, HCT116 PTEN-null 107.4 and Pyk2 oligo antag 0.09.
`COc1ccccc1NC(=O)N(Cc1ccc2c(c1)OCO2)Cc1nc2ccccc2c(=O)[nH]1` gave bCat KO growth 97.2, H69AR inhibit 9.4*, HUVEC inhibit 63.0, Lung fibro prol 73.6, HCT116 PTEN-null 109.3 and Pyk2 oligo antag -4*.
Screening Oc1ccc(CNc2ccccc2)c2cccnc12 returned bCat KO growth 7.4, H69AR inhibit 35.6*, HUVEC inhibit 71.5, Lung fibro prol 88.5, HCT116 PTEN-null 5.5 and Pyk2 oligo antag 0.14.
Screening Cn1cc(C(=O)NCCN2CCN(c3cccc(Cl)c3)CC2)c2c3ccccc3n(C)c2c1=O returned bCat KO growth 15.1, H69AR inhibit 15.7*, HUVEC inhibit 58.1, Lung fibro prol 90.6, HCT116 PTEN-null 54.5 and Pyk2 oligo antag -0.51.
CCCNc1cc(C)c(C#N)c2nc3ccccc3n12 was read as bCat KO growth 88.1, H69AR inhibit 37.4*, HUVEC inhibit 91.2, Lung fibro prol 107.5, HCT116 PTEN-null 87.2 and Pyk2 oligo antag -0.22.
For COCCn1nnnc1C(c1ccc(OC)cc1OC)N1CCN(c2ccccc2)CC1 (stereo not given) the results were bCat KO growth 94.4, H69AR inhibit 99.6, HUVEC inhibit 104.3, Lung fibro prol 108.6, HCT116 PTEN-null 87.4 and Pyk2 oligo antag -4.11*.
Screening Fc1cccc(Cl)c1Cn1nnc(-c2ccc3c(c2)OCO3)n1 returned bCat KO growth 73.7, H69AR inhibit 84.9, HUVEC inhibit 95.3, Lung fibro prol 97.9, HCT116 PTEN-null 84.3 and Pyk2 oligo antag -2.47.
For CCNC(=O)CCSc1nnc(-c2ccco2)o1 the results were bCat KO growth 97.8 and HCT116 PTEN-null 100.8.
CCN(Cc1ccccc1)C(=O)CCc1nc(-c2ccc(C)cc2)no1 was read as bCat KO growth 86.2, H69AR inhibit 88.9, HUVEC inhibit 104.1, Lung fibro prol 100.3, HCT116 PTEN-null 82.2 and Pyk2 oligo antag -1.07.
Screening C=CCc1c(C)c(C#N)c2nc3ccccc3n2c1NCCN(C)C returned bCat KO growth 84.4, H69AR inhibit 33.0*, HUVEC inhibit 99.0, Lung fibro prol 96.4, HCT116 PTEN-null 91.5 and Pyk2 oligo antag -0.09.
`CCOC(=O)c1cc(C)n(S(=O)(=O)c2ccc(C)cc2)c1C` gave bCat KO growth 75.2, HCT116 PTEN-null 72.5 and Pyk2 oligo antag 0.16.
CC(C)(C)c1csc(NC(=O)c2ccc(Cl)s2)n1 was read as bCat KO growth 58.3, H69AR inhibit 81.7, HUVEC inhibit 59.2, Lung fibro prol 62.6, HCT116 PTEN-null 78.5 and Pyk2 oligo antag -3.04*.
For Cc1nc(-c2ccccc2)nc2[nH]ccc(=O)c12 the results were bCat KO growth 89.4, H69AR inhibit 97.6, HUVEC inhibit 93.4, Lung fibro prol 102.2, HCT116 PTEN-null 88.0 and Pyk2 oligo antag 1.5.
COc1cccc(CN(C)CC(=O)NC(=O)NCc2ccco2)c1 was read as bCat KO growth 100.4, H69AR inhibit 92.9, HUVEC inhibit 101.5, Lung fibro prol 107.2, HCT116 PTEN-null 99.2 and Pyk2 oligo antag -0.22.
